According to ChEMBL document CHEMBL3351900, “Conjugation of a nonspecific antiviral sapogenin with a specific HIV fusion inhibitor: a promising strategy for discovering new antiviral therapeutics” (J Med Chem, 2014):
pEC50: −log10 of the molar value. Square brackets hold non-standard residues; d marks the D form. Peptide text beside a SMILES is read from it. * marks the point of attachment. X1 = C=CCOC(=O)[C@]12CC[C@@H](C(=C)C)[C@@H]1[C@H]1CC[C@@H]3[C@@]4(C)CC[C@H](OC(=O)CCc5cn(CC(=O)*)nn5)C(C)(C)[C@@H]4CC[C@@]3(C)[C@]1(C)CC2; X3 = C=C(C)[C@@H]1CC[C@]2(C(=O)O)CC[C@]3(C)[C@H](CC[C@@H]4[C@@]5(C)CC[C@H](OC(=O)CCc6cn(CC(=O)*)nn6)C(C)(C)[C@@H]5CC[C@]43C)[C@@H]12; X5 = C=C(C)[C@@H]1CC[C@]2(C(=O)OCc3cn(CC(=O)*)nn3)CC[C@]3(C)[C@H](CC[C@@H]4[C@@]5(C)CC[C@H](OC(C)=O)C(C)(C)[C@@H]5CC[C@]43C)[C@@H]12; X4 = C=C(C)[C@@H]1CC[C@]2(C(=O)OCc3cn(CC(=O)*)nn3)CC[C@]3(C)[C@H](CC[C@@H]4[C@@]5(C)CC[C@H](O)C(C)(C)[C@@H]5CC[C@]43C)[C@@H]12; X7 = C[C@H]1[C@H](C)CC[C@]2(C(=O)OCc3cn(CC(=O)*)nn3)CC[C@]3(C)C(=CC[C@@H]4[C@@]5(C)CC[C@H](O)C(C)(C)[C@@H]5CC[C@]43C)[C@H]12; X10 = CC1(C)CC[C@]2(C(=O)OCc3cn(CC(=O)*)nn3)CC[C@]3(C)C(=CC[C@@H]4[C@@]5(C)CC[C@H](O)C(C)(C)[C@@H]5CC[C@]43C)[C@@H]2C1; βAla = NCCC(=O)O

Columns and labels:
[1] = system: Human immunodeficiency virus 1; experiment: Antiviral activity against HIV1 3B infected in human MT2 cells assessed as inhibition of viral p24 antigen production by ELISA; type: functional, organism-based; details: Human immunodeficiency virus 1, 3B
In short: (§1)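 MT-2 cells (1 × 10⁴) infected with 100 TCID₅₀ virus with or without peptides at graded concentrations. Culture supernatants collected on day 4 postinfection; p24 antigen quantified by ELISA. Percent inhibition and EC₅₀ calculated; tested in triplicate, mean ± standard deviation.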

[2] = Cytotoxicity against human MT2 cells after 4 days by XTT assay; type: cell-based
In short: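 MT-2 cells (5 × 10⁵/mL) mixed with equal volumes of graded conjugate concentrations and held at 37 °C for 4 days. XTT (1 mg/mL) with 0.02 μM phenazine methosulfate added for 4 h, then A450 read. CC50 calculated from the dose–response.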

[3] = system: Human immunodeficiency virus 1; experiment: Antiviral activity against HIV1 BaL infected in human […] cells assessed as inhibition of viral replication; type: functional, organism-based; details: Human immunodeficiency virus 1, BaL; in short: as §1
[4] = Selectivity index, ratio of CC50 for human MT2 cells to EC50 for HIV1 3B infected in human MT2 cells; type: toxicity, cell-based; details: read-out: Ratio CC50/EC50

| Structure (SMILES) | pEC50 [1] | CC50 at 96 h [2] [nM] | pEC50 [3] | selectivity ratio [4] |
| --- | --- | --- | --- | --- |
| C=CCOC(=O)[C@]12CC[C@@H](C(=C)C)[C@@H]1[C@H]1CC[C@@H]3[C@@]4(C)CC[C@H](OC(=O)CCc5cn(CC(=O)NCCC(=O)N[C@@H](CC(N)=O)C(=O)N[C@@H](CC(N)=O)C(=O)N[C@@H](Cc6ccc(O)cc6)C(=O)N[C@H](C(=O)N[C@@H](CO)C(=O)N[C@@H](CC(C)C)C(=O)N[C@H](C(=O)N[C@@H](Cc6cnc[nH]6)C(=O)N[C@@H](CO)C(=O)N[C@@H](CC(C)C)C(=O)N[C@H](C(=O)N[C@@H](CCC(=O)O)C(=O)N[C@@H](CCC(=O)O)C(=O)N[C@@H](CO)C(=O)N[C@@H](CCC(N)=O)C(=O)N[C@@H](CC(N)=O)C(=O)N[C@@H](CCC(N)=O)C(=O)N[C@@H](CCC(N)=O)C(=O)N[C@@H](CCC(=O)O)C(=O)N[C@@H](CCCCN)C(=O)N[C@@H](CC(N)=O)C(=O)N[C@@H](CCC(=O)O)C(=O)N[C@@H](CCC(N)=O)C(=O)N[C@@H](CCC(=O)O)C(=O)N[C@@H](CC(C)C)C(=O)N[C@@H](CC(C)C)C(N)=O)[C@@H](C)CC)[C@@H](C)CC)[C@@H](C)O)nn5)C(C)(C)[C@@H]4CC[C@@]3(C)[C@]1(C)CC2 ({X1-βAla}-NNYTSLIHSLIEESQNQQEKNEQELL-NH2) | 6.62 | > 25000 | 6.28 | > 103 |
| C=C(C)[C@@H]1CC[C@]2(C(=O)OCc3cn(CC(=O)NCCC(=O)N[C@@H](CC(N)=O)C(=O)N[C@@H](CC(N)=O)C(=O)N[C@@H](Cc4ccc(O)cc4)C(=O)N[C@H](C(=O)N[C@@H](CO)C(=O)N[C@@H](CC(C)C)C(=O)N[C@H](C(=O)N[C@@H](Cc4cnc[nH]4)C(=O)N[C@@H](CO)C(=O)N[C@@H](CC(C)C)C(=O)N[C@H](C(=O)N[C@@H](CCC(=O)O)C(=O)N[C@@H](CCC(=O)O)C(=O)N[C@@H](CO)C(=O)N[C@@H](CCC(N)=O)C(=O)N[C@@H](CC(N)=O)C(=O)N[C@@H](CCC(N)=O)C(=O)N[C@@H](CCC(N)=O)C(=O)N[C@@H](CCC(=O)O)C(=O)N[C@@H](CCCCN)C(=O)N[C@@H](CC(N)=O)C(=O)N[C@@H](CCC(=O)O)C(=O)N[C@@H](CCC(N)=O)C(=O)N[C@@H](CCC(=O)O)C(=O)N[C@@H](CC(C)C)C(=O)N[C@@H](CC(C)C)C(N)=O)[C@@H](C)CC)[C@@H](C)CC)[C@@H](C)O)nn3)CC[C@]3(C)[C@H](CC[C@@H]4[C@@]5(C)CC[C@H](OC(C)=O)C(C)(C)[C@@H]5CC[C@]43C)[C@@H]12 ({X5-βAla}-NNYTSLIHSLIEESQNQQEKNEQELL-NH2) | 6.30 | > 25000 | 7.00 | > 52 |
| C=C(C)[C@@H]1CC[C@]2(C(=O)OCc3cn(CC(=O)NCCC(=O)N[C@@H](CC(N)=O)C(=O)N[C@@H](CC(N)=O)C(=O)N[C@@H](Cc4ccc(O)cc4)C(=O)N[C@H](C(=O)N[C@@H](CO)C(=O)N[C@@H](CC(C)C)C(=O)N[C@H](C(=O)N[C@@H](Cc4cnc[nH]4)C(=O)N[C@@H](CO)C(=O)N[C@@H](CC(C)C)C(=O)N[C@H](C(=O)N[C@@H](CCC(=O)O)C(=O)N[C@@H](CCC(=O)O)C(=O)N[C@@H](CO)C(=O)N[C@@H](CCC(N)=O)C(=O)N[C@@H](CC(N)=O)C(=O)N[C@@H](CCC(N)=O)C(=O)N[C@@H](CCC(N)=O)C(=O)N[C@@H](CCC(=O)O)C(=O)N[C@@H](CCCCN)C(=O)N[C@@H](CC(N)=O)C(=O)N[C@@H](CCC(=O)O)C(=O)N[C@@H](CCC(N)=O)C(=O)N[C@@H](CCC(=O)O)C(=O)N[C@@H](CC(C)C)C(=O)N[C@@H](CC(C)C)C(N)=O)[C@@H](C)CC)[C@@H](C)CC)[C@@H](C)O)nn3)CC[C@]3(C)[C@H](CC[C@@H]4[C@@]5(C)CC[C@H](O)C(C)(C)[C@@H]5CC[C@]43C)[C@@H]12 ({X4-βAla}-NNYTSLIHSLIEESQNQQEKNEQELL-NH2) | 6.32 | > 25000 | 6.34 | > 52 |
| C=C(C)[C@@H]1CC[C@]2(C(=O)O)CC[C@]3(C)[C@H](CC[C@@H]4[C@@]5(C)CC[C@H](OC(=O)CCc6cn(CC(=O)NCCCC[C@H](NC(=O)CCNC(=O)[C@H](CC(C)C)NC(=O)[C@H](CC(C)C)NC(=O)[C@H](CCC(=O)O)NC(=O)[C@H](CCC(N)=O)NC(=O)[C@H](CCC(=O)O)NC(=O)[C@H](CC(N)=O)NC(=O)[C@H](CCCCN)NC(=O)[C@H](CCC(=O)O)NC(=O)[C@H](CCC(N)=O)NC(=O)[C@H](CCC(N)=O)NC(=O)[C@H](CC(N)=O)NC(=O)[C@H](CCC(N)=O)NC(=O)[C@H](CO)NC(=O)[C@H](CCC(=O)O)NC(=O)[C@H](CCC(=O)O)NC(=O)[C@@H](NC(=O)[C@H](CC(C)C)NC(=O)[C@H](CO)NC(=O)[C@H](Cc7cnc[nH]7)NC(=O)[C@@H](NC(=O)[C@H](CC(C)C)NC(=O)[C@H](CO)NC(=O)[C@@H](NC(=O)[C@H](Cc7ccc(O)cc7)NC(=O)[C@H](CC(N)=O)NC(=O)[C@H](CC(N)=O)NC(C)=O)[C@@H](C)O)[C@@H](C)CC)[C@@H](C)CC)C(N)=O)nn6)C(C)(C)[C@@H]5CC[C@]43C)[C@@H]12 (Ac-NNYTSLIHSLIEESQNQQEKNEQELL[βAla]K(X3)-NH2) | 7.21 | > 25000 | 7.08 | > 406 |
| CC[C@H](C)[C@H](NC(=O)[C@H](CC(C)C)NC(=O)[C@H](CO)NC(=O)[C@H](Cc1cnc[nH]1)NC(=O)[C@@H](NC(=O)[C@H](CC(C)C)NC(=O)[C@H](CO)NC(=O)[C@@H](NC(=O)[C@H](Cc1ccc(O)cc1)NC(=O)[C@H](CC(N)=O)NC(=O)[C@H](CC(N)=O)NC(=O)CCNC(=O)Cn1cc(COC(=O)[C@]23CCC(C)(C)C[C@H]2C2=CC[C@@H]4[C@@]5(C)CC[C@H](O)C(C)(C)[C@@H]5CC[C@@]4(C)[C@]2(C)CC3)nn1)[C@@H](C)O)[C@@H](C)CC)C(=O)N[C@@H](CCC(=O)O)C(=O)N[C@@H](CCC(=O)O)C(=O)N[C@@H](CO)C(=O)N[C@@H](CCC(N)=O)C(=O)N[C@@H](CC(N)=O)C(=O)N[C@@H](CCC(N)=O)C(=O)N[C@@H](CCC(N)=O)C(=O)N[C@@H](CCC(=O)O)C(=O)N[C@@H](CCCCN)C(=O)N[C@@H](CC(N)=O)C(=O)N[C@@H](CCC(=O)O)C(=O)N[C@@H](CCC(N)=O)C(=O)N[C@@H](CCC(=O)O)C(=O)N[C@@H](CC(C)C)C(=O)N[C@@H](CC(C)C)C(N)=O ({X10-βAla}-NNYTSLIHSLIEESQNQQEKNEQELL-NH2) | 6.43 | > 25000 | 6.30 | > 68 |
| CC[C@H](C)[C@H](NC(=O)[C@H](CC(C)C)NC(=O)[C@H](CO)NC(=O)[C@H](Cc1cnc[nH]1)NC(=O)[C@@H](NC(=O)[C@H](CC(C)C)NC(=O)[C@H](CO)NC(=O)[C@@H](NC(=O)[C@H](Cc1ccc(O)cc1)NC(=O)[C@H](CC(N)=O)NC(=O)[C@H](CC(N)=O)NC(=O)CCNC(=O)Cn1cc(COC(=O)[C@]23CC[C@@H](C)[C@H](C)[C@H]2C2=CC[C@@H]4[C@@]5(C)CC[C@H](O)C(C)(C)[C@@H]5CC[C@@]4(C)[C@]2(C)CC3)nn1)[C@@H](C)O)[C@@H](C)CC)C(=O)N[C@@H](CCC(=O)O)C(=O)N[C@@H](CCC(=O)O)C(=O)N[C@@H](CO)C(=O)N[C@@H](CCC(N)=O)C(=O)N[C@@H](CC(N)=O)C(=O)N[C@@H](CCC(N)=O)C(=O)N[C@@H](CCC(N)=O)C(=O)N[C@@H](CCC(=O)O)C(=O)N[C@@H](CCCCN)C(=O)N[C@@H](CC(N)=O)C(=O)N[C@@H](CCC(=O)O)C(=O)N[C@@H](CCC(N)=O)C(=O)N[C@@H](CCC(=O)O)C(=O)N[C@@H](CC(C)C)C(=O)N[C@@H](CC(C)C)C(N)=O ({X7-βAla}-NNYTSLIHSLIEESQNQQEKNEQELL-NH2) | 6.25 | > 25000 | 6.54 | > 44 |
| C=C(C)[C@@H]1CC[C@]2(C(=O)OCc3cn(CC(=O)NCCCC[C@H](NC(=O)CCNC(=O)[C@H](CC(C)C)NC(=O)[C@H](CC(C)C)NC(=O)[C@H](CCC(=O)O)NC(=O)[C@H](CCC(N)=O)NC(=O)[C@H](CCC(=O)O)NC(=O)[C@H](CC(N)=O)NC(=O)[C@H](CCCCN)NC(=O)[C@H](CCC(=O)O)NC(=O)[C@H](CCC(N)=O)NC(=O)[C@H](CCC(N)=O)NC(=O)[C@H](CC(N)=O)NC(=O)[C@H](CCC(N)=O)NC(=O)[C@H](CO)NC(=O)[C@H](CCC(=O)O)NC(=O)[C@H](CCC(=O)O)NC(=O)[C@@H](NC(=O)[C@H](CC(C)C)NC(=O)[C@H](CO)NC(=O)[C@H](Cc4cnc[nH]4)NC(=O)[C@@H](NC(=O)[C@H](CC(C)C)NC(=O)[C@H](CO)NC(=O)[C@@H](NC(=O)[C@H](Cc4ccc(O)cc4)NC(=O)[C@H](CC(N)=O)NC(=O)[C@H](CC(N)=O)NC(C)=O)[C@@H](C)O)[C@@H](C)CC)[C@@H](C)CC)C(N)=O)nn3)CC[C@]3(C)[C@H](CC[C@@H]4[C@@]5(C)CC[C@H](O)C(C)(C)[C@@H]5CC[C@]43C)[C@@H]12 (Ac-NNYTSLIHSLIEESQNQQEKNEQELL[βAla]K(X4)-NH2) | 6.81 | > 25000 | 6.87 | > 50 |
